PREPL inh: inhibitors of human prolyl oligopeptidase-like enzyme PREPL | recombinant PREPL, fluorescence polarization activity-based probe | inhibition, % at 5.96 µM | 0.68% of 320,000 active | AID 2751; in the data active = inhibition above about 43%;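 also: 0% = enzyme with DMSO and 100% = wells lacking enzyme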
Apaf-1 inh: human Apaf-1 inhibition | AID 489030 | O14727 | 0.71% of 330,000 active | inhibition, % at 20 µM | reconstituted apoptosome caspase-3 activity, DEVD-Rh110 fluorescence; active = inhibition of at least 40% at 20 µM;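 also: plate controls were DMSO wells for no effect and DEVD-CHO caspase inhibitor wells for full effect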
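Assay system – apoptosome proteins · Medium – Hepes buffer, pH 7.5 · Also added – cytochrome c with DEVD-Rh110 · Timing – 30 min compound preincubation, 50 min activation, room temperature · Detection – Rh110 fluorescence, excitation 480 nm, emission 540 nm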
EBNA-1 inhibitor: blocks EBNA-1 binding to DNA; EBNA-1 DNA binding, fluorescence polarization; inhibition, % at 14.8 µM; 0.34% of 300,000 active; AID 1950; in the data active = inhibition above about 28%
UBC13 polyUb: inhibitors of human UBC13 polyubiquitin chain formation. P61088. TR-FRET. inhibition, % at 20 µM. 0.47% of 330,000 active. AID 485273; in the data active = inhibition above about 45%, passing the limit was not always enough
Target sequence (P61088 whole entry, looked up): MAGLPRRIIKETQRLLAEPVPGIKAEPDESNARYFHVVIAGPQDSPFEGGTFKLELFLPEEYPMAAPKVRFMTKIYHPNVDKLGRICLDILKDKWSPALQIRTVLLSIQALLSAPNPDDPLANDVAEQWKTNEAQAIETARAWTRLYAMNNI
ZTA counter: ZTA (EBV) inhibition in EBNA-1 counter-screen. P03206. ZTA-DNA binding, fluorescence polarization. inhibition, % at 11 µM. 0.15% of 320,000 active. AID 2234; in the data active = inhibition above about 33%
Target sequence (P03206 whole entry, looked up): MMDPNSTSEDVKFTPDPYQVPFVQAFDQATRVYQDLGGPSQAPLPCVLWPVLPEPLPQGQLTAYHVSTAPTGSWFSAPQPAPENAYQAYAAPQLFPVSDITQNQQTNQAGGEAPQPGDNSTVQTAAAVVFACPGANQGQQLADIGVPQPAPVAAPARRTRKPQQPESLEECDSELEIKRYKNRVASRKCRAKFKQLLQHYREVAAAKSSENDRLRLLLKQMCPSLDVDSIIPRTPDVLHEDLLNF
Apaf-1 inh conf: confirmation of Apaf-1 inhibitors; shares compounds with Apaf-1 inh; reconstituted apoptosome, caspase-3 DEVD-Rh110 fluorescence; inhibition, % at 20 µM; 25% of 1,800 active; AID 504614;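 active = mean inhibition of at least 40% at 20 µM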;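 also: plate controls were DMSO wells for no effect and DEVD-CHO caspase inhibitor control wells for full effect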
Rh110 interf inh: Rh110 signal interference in Apaf-1 inhibitor counter-screen; 1,800 tested, under 10 active; AID 504615; shares compounds with Apaf-1 inh; activation (fluorescence interference), % at 20 µM; Rh110 fluorescence interference, quenched caspase reaction;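 active = signal rise of 40% or more at 20 µM, treated as a fluorescence artifact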
Apaf1 inh interf: shows fluorescence interference in the Apaf-1 inhibitor assay format; fluorescence interference counterscreen, Apaf-1 assay format; shares compounds with Apaf-1 inh; IC50, µM; 460 tested, under 10 active; call rule not given here
* marks the source's active call; other numbers are inactive results; nt = no result shown; + = active, no number. In the library only some 1.7% were active in any assay of this set; here they are far more common.

SMILES	PREPL inh	Apaf-1 inh	EBNA-1 inhibitor	UBC13 polyUb	ZTA counter	Apaf-1 inh conf	Rh110 interf inh	others
O=C(c1ccccc1)c1coc2c1C(=O)c1ccccc1C2=O	17	64*	5	-48	-22	70*	6	Apaf1 inh interf=>100
CC(=O)N(C1=C(N)C(=O)c2ccccc2C1=O)c1ccccc1	3	67*	-10	-65	9	81*	10	Apaf1 inh interf=>100
CC1=NN(c2ccccc2)C(=O)/C1=C\c1cc(C)n(C)c1C	1	10	0	-25	-2	nt	nt
CC(C)CC1(C)NC(=O)N(CC(=O)N2C(C)CCCC2C)C1=O (stereo not given)	-2	21	nt	27	-1	nt	nt
COc1cc(N)c(Cc2nccc3cc(OC)c(OC)cc23)cc1OC	13	47*	-2	-6	-1	25	0
N#C/C(=C\c1ccccc1[N+](=O)[O-])c1nc(C2CC2)cs1	15	13	-1	-13	-2	nt	nt
NS(=O)(=O)c1ccc(CCNC(=O)c2cncc(Br)c2)cc1	-7	1	3	1	0	nt	nt
Cc1ccc(NC(=O)c2ncn(CC(=O)N[C@H](CO)Cc3c[nH]c4ccccc34)n2)cc1C	nt	74*	nt	nt	nt	7	11
O=C(CSc1nc2c(sc3ccccc32)c(=O)n1CCCN1CCCC1)NCC1CCCO1 (stereo not given)	27	16	13	-20	3	nt	nt
COc1ccc2ccc3c(c2c1)N=C[C@]1(O3)N(C)c2ccccc2C1(C)C	7	24	13	-1	15	nt	nt
CCN(CCCNS(=O)(=O)c1ccc2c(c1)CCN2C(C)=O)c1cccc(C)c1	5	21	1	8	6	nt	nt
COc1ccc(NC(=O)Cn2c(=O)oc3ccccc32)cc1	10	-19	-3	11	-9	nt	nt
CCCN(N=Nc1cccc([N+](=O)[O-])c1)c1cccc([N+](=O)[O-])c1	9	-3	-8	-7	5	nt	nt
Cc1ccc(C(=O)Nc2ccccn2)cc1S(=O)(=O)N1CCOCC1	-5	43*	5	19	5	33	3
COc1ccc(NC(=O)N2CCN(c3ccc([N+](=O)[O-])cc3)CC2)cc1	30	15	8	-3	-5	nt	nt
Oc1c(Br)cc(Br)cc1C=Nc1cccnc1	7	79*	7	-44	23	36	5
Cc1[nH]c2ccc(C(=O)NCCCN3CCCC3)cc2c1C	14	11	10	14	-4	nt	nt
CCC1CCc2sc(C(=O)NCC(c3ccccc3OC)N3CCCC3)cc2C1 (stereo not given)	-15	49*	nt	33	8	17	12
Cc1cccc(/C=N/NC(=O)C(C)Nc2cccc3ccccc23)n1 (stereo not given)	-5	91*	-1	-104	-6	20	10
O=C1c2ccccc2C(=O)c2c1oc(C(F)(F)F)c2C(=O)c1ccccc1	2	79*	0	-41	-5	85*	1	Apaf1 inh interf=>100
O=C(NC1CCCc2ccccc21)c1ccc(=O)[nH]c1 (stereo not given)	-2	1	4	0	5	nt	nt
O=C1C(=O)N(CCN2CCOCC2)C(c2ccccc2)/C1=C(\O)c1ccc2c(c1)OCCO2 (stereo not given)	-2	50*	0	-23	9	1	5
COc1ccccc1OCC(=O)NCC1CCCN(C(=O)c2ccccc2SC)C1 (stereo not given)	0	51*	10	3	-14	10	-1
CC(C)(C)c1ccc(C(=O)Nc2ccc(C(=O)N3CCCC3)cc2)cc1	10	19	3	-1	4	nt	nt
COc1cccc(-c2[nH]nc3c2C(c2ccsc2)C(C#N)=C(N)O3)c1 (stereo not given)	13	60*	3	-28	-11	11	4
SMILES	PREPL inh	Apaf-1 inh	EBNA-1 inhibitor	UBC13 polyUb	ZTA counter	Apaf-1 inh conf	Rh110 interf inh	others
Cc1cccc(/C=N/Nc2cc(N3CCOCC3)nc(N3CCOCC3)n2)c1	6	68*	-5	-5	-12	33	4
Oc1ccc(/C=N\Nc2cc(N3CCOCC3)nc(N3CCOCC3)n2)c(O)c1	7	85*	-3	-22	-11	60*	7	Apaf1 inh interf=>100
COc1cccc2cc(C(=O)NCc3ccc(Cl)cc3)c(=N)oc12	5	42*	1	-10	4	24	11
Cc1cccc(/C=N/NC(=O)c2ccc(NC(=O)c3ccc(F)cc3)cc2)n1	-1	4	7	-4	4	nt	nt
N#Cc1c(N2C(=O)c3ccc(C(=O)O)cc3C2=O)sc2c1CCCC2	-2	-15	11	6	4	nt	nt
Cc1ccc(-c2nc(C#N)c(NCCc3ccccn3)o2)cc1	-4	2	6	6	2	nt	nt
Clc1ccc(Nc2nc(-c3ccncc3)cs2)cc1	11	-7	8	-2	9	nt	nt
Cc1ccc(CNC(=O)C2CC(c3cccc([N+](=O)[O-])c3)=NO2)cc1 (stereo not given)	-7	-3	-1	2	-9	nt	nt
O=C(O)CCNS(=O)(=O)c1ccccc1	3	-6	-2	0	0	nt	nt
COc1ccc2c(c1)Cc1sc(NC(=O)c3cccnc3)nc1-2	17	89*	-13	-44	-5	30	4
COc1cc2c(cc1OC)C1=C(C#N)CC/C(=N\S(=O)(=O)c3ccccc3)N1CC2	8	20	-12	-7	8	nt	nt
Cc1[nH][nH]c(=O)c1C(c1ccc(-c2ccc(F)cc2)o1)c1c(C)[nH][nH]c1=O	3	72*	-15	-104	3	32	5
OC(CNCCc1ccc(C(F)(F)F)cc1)COc1cccc2ccccc12 (stereo not given)	-32	8	0	32	-14	nt	nt
CCC(C)Sc1ccc(-c2nc3cnccn3c2NC2CCCCC2)cc1 (stereo not given)	27	45*	9	39	-16	32	19
CC(=O)NC12CC3CC(C1)CC(C(=O)Nc1nc4ccc(F)cc4s1)(C3)C2	-4	22	-8	1	-8	nt	nt
Cc1ccc(S(=O)(=O)Nc2nc3ccccc3nc2NCC2CCCO2)cc1 (stereo not given)	1	-4	-1	-6	-9	nt	nt
CC1CN(C(=O)c2cccc(S(=O)(=O)NCc3ccccc3)c2)CC(C)O1 (stereo not given)	18	54*	nt	15	-14	35	3
COc1ccc(/C=C2/C(=O)N(c3ccccc3)N=C2C)cc1	12	96*	0	-36	-8	16	-2
O=C(Cc1ccccc1Cl)NC1(O)C(=O)c2ccccc2C1=O	20	89*	9	-24	-1	65*	1	Apaf1 inh interf=>100
CCOC(=O)c1ccc(NC(=O)C2C3C=CC(C3)C2C(=O)O)cc1 (stereo not given)	-5	0	-6	1	-4	nt	nt
O=C(Nc1nnc(SCc2c(Cl)cccc2Cl)s1)c1ccc2ncsc2c1	3	9	-4	-2	0	nt	nt

Screening results (PubChem)
